{"data": "Measured values pooled from the literature", "target": "Activin receptor type-1 (ACVR1, Homo sapiens, UniProt Q04771)", "Residues used in one study (Q04771 1-509)": "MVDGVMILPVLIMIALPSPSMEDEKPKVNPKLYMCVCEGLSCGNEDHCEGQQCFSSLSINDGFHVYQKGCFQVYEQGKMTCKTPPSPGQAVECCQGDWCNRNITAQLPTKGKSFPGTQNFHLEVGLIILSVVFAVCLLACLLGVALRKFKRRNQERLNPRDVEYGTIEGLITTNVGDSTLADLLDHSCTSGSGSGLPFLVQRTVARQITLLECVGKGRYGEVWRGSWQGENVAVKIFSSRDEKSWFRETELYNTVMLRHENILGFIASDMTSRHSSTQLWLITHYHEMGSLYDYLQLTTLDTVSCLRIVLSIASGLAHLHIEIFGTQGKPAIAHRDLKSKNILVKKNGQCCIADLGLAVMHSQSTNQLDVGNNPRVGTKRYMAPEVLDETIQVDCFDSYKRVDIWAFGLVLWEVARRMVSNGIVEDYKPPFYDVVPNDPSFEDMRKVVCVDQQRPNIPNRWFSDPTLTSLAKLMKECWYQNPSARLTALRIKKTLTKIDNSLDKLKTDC", "note": "Each line is one published result; the experiments were not run side by side."}
{"SMILES": "CC(C)(C)c1cc(C=C(C#N)C#N)cc(Br)c1O", "read-out": "enzyme activity", "action": "inhibitor", "tested at": "0.5 µM", "endpoint": "remaining activity", "result": "102%"}
{"SMILES": "Cn1cncc1[C@](O)(COc1ccc(C#N)cc1-c1ccc(OC(F)(F)F)cc1)c1ccc(C#N)cc1", "read-out": "cell-free assay", "technique": "competition with immobilised ligand", "tested at": "1 µM", "endpoint": "remaining binding", "result": "78%"}
{"SMILES": "COc1ncccc1-c1cnn2ccc(N3CCN(C(=O)OC(C)C)CC3)nc12", "read-out": "binding", "technique": "competition with immobilised ligand", "tested at": "1 µM", "endpoint": "remaining binding", "result": "72%"}
{"SMILES": "Cn1cc(-c2cccc(N3CCc4c(sc5c4CC(C)(C)C5)C3=O)c2CO)cc(Nc2ccncn2)c1=O", "read-out": "enzyme activity", "action": "inhibitor", "tested at": "1 µM", "endpoint": "inhibition", "result": "-1%"}
{"SMILES": "O=c1[nH]c2ccccc2n1C1CCN(Cc2ccc(-c3[nH]c4cc5ncnc5cc4nc3-c3ccccc3)cc2)CC1", "read-out": "cell-free assay", "tested at": "0.5 µM", "endpoint": "remaining signal", "result": "102%"}
{"SMILES": "N#CC1(c2ccccn2)CCN(Cc2cc(C(=O)O)c(=O)n3ccccc23)CC1", "read-out": "cell-free assay", "technique": "competition with immobilised ligand", "tested at": "1 µM", "endpoint": "remaining binding", "result": "96%"}
{"SMILES": "Nc1ncc(-c2nc(N3CCOCC3)nc(N3CCOCC3)n2)c(C(F)F)n1", "read-out": "cell-free assay", "technique": "competition with immobilised ligand", "tested at": "10 µM", "endpoint": "remaining binding", "result": "83%"}
{"SMILES": "Cc1nn(C)cc1-c1nc2c(N3CCN(Cc4ccc(Cl)cc4)CC3)c(Cl)cnc2[nH]1", "read-out": "binding", "technique": "competition with immobilised ligand", "tested at": "1 µM", "endpoint": "remaining binding", "result": "90%"}
